Results reported in ChEMBL document CHEMBL1147883, “Design, synthesis, and biological evaluation of substituted-N-(thieno[2,3-b]pyridin-3-yl)-guanidines, N-(1H-pyrrolo[2,3-b]pyridin-3-yl)-guanidines, and N-(1H-indol-3-yl)-guanidines” (2007).

Key:
Type in all cases: functional, Rattus norvegicus
[1] = Insulinotropic activity in RIN5F cells assessed as stimulation of glucose-dependent insulin secretion per ug of protein at 0.1 uM
Procedure, shortened: (§1)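 Seeded at 0.2×10^6 cells/well, grown overnight to 80% confluence. PBS wash, then 40 min preincubation in Krebs-Ringer Hepes buffer (1.1 mM glucose, 0.5% BSA, pH 7.4). Supernatant insulin measured by rat insulin ELISA and normalized to total protein (pg/µg/h). n = 3, mean ± SD.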

[2] = Insulinotropic activity in RIN5F cells assessed as stimulation of glucose-dependent insulin secretion per microgram of protein at 10 uM; procedure, shortened: as §1
[3] = Insulinotropic activity in RIN5F cells assessed as stimulation of glucose-dependent insulin secretion per ug of protein at 1 uM; procedure, shortened: as §1

For `N=C(N)Nc1c(Cc2ccccc2)sc2ncc(Cl)cc12`, the Activity [1] was 10.6 pg/h, the Activity [2] was 14.5 pg/h and the Activity [3] was 12.6 pg/h.

In the case of `N=C(N)Nc1c[nH]c2ccccc12`, the Activity [1] is reported as 10.9 pg/h, the Activity [2] is reported as 15 pg/h and the Activity [3] is reported as 13 pg/h.

In the case of `CCc1sc2ncc(Cl)cc2c1NC(=N)N`, the Activity [1] is reported as 14.8 pg/h, the Activity [2] is reported as 31.5 pg/h and the Activity [3] is reported as 17.8 pg/h.

Work on `Cc1[nH]c2ccc(Cl)cc2c1C1=NCCN1` yielded an Activity [1] of 16.4 pg/h, an Activity [2] of 36.4 pg/h and an Activity [3] of 20.6 pg/h.

In the case of `N=C(N)Nc1c(C2CCCCC2)[nH]c2ncccc12`, the Activity [1] is reported as 10.2 pg/h, the Activity [2] is reported as 14.5 pg/h and the Activity [3] is reported as 12.5 pg/h.

With `Cc1sc2ncc(Cl)cc2c1NC(=N)N` the Activity [1] was 15.1 pg/h, the Activity [2] was 32.1 pg/h and the Activity [3] was 18.1 pg/h.

In the case of `Cc1[nH]c2ccc(Cl)cc2c1NC(=N)N`, the Activity [1] is reported as 16.1 pg/h, the Activity [2] is reported as 36 pg/h and the Activity [3] is reported as 20.1 pg/h.

Work on `N=C(N)Nc1c(Cc2ccccc2)[nH]c2ccc(Cl)cc12` yielded an Activity [1] of 11.2 pg/h, an Activity [2] of 15.4 pg/h and an Activity [3] of 13.2 pg/h.

For `N=C(N)Nc1c(-c2ccccc2)[nH]c2ccc(Cl)cc12`, the Activity [1] was 15.9 pg/h, the Activity [2] was 35.5 pg/h and the Activity [3] was 19.5 pg/h.

Compound `N=C(N)Nc1c(Cc2ccccc2)[nH]c2ncccc12` has an Activity [1] of 10.9 pg/h, an Activity [2] of 14.9 pg/h and an Activity [3] of 12.6 pg/h.

`N=C(N)Nc1c(Cc2ccccc2)[nH]c2ccccc12` showed an Activity [1] of 11.1 pg/h, an Activity [2] of 15.1 pg/h and an Activity [3] of 13.1 pg/h.

For `CCc1[nH]c2ncccc2c1NC(=N)N`, the Activity [1] was 10.8 pg/h, the Activity [2] was 15 pg/h and the Activity [3] was 13 pg/h.

In the case of `CCc1[nH]c2ncc(Cl)cc2c1NC(=N)N`, the Activity [1] is reported as 15.1 pg/h, the Activity [2] is reported as 33.1 pg/h and the Activity [3] is reported as 18.1 pg/h.

Compound `N=C(N)Nc1c(C2CCCCC2)[nH]c2ccccc12` has an Activity [1] of 10.9 pg/h, an Activity [2] of 15.1 pg/h and an Activity [3] of 13.1 pg/h.

Compound `N=C(N)Nc1csc2ncccc12` has an Activity [1] of 10.1 pg/h, an Activity [2] of 14.1 pg/h and an Activity [3] of 12.1 pg/h.

With `N=C(N)Nc1c[nH]c2ncc(Cl)cc12` the Activity [1] was 10.5 pg/h, the Activity [2] was 14.6 pg/h and the Activity [3] was 12.5 pg/h.

`Cc1sc2ncccc2c1NC(=N)N` gave an Activity [1] of 11.1 pg/h, an Activity [2] of 29.1 pg/h and an Activity [3] of 15.1 pg/h.

Compound `Cc1[nH]c2ncccc2c1NC(=N)N` has an Activity [1] of 11.5 pg/h, an Activity [2] of 29.5 pg/h and an Activity [3] of 15.5 pg/h.

For `CCc1[nH]c2ccccc2c1NC(=N)N`, the Activity [1] was 11.1 pg/h, the Activity [2] was 16.1 pg/h and the Activity [3] was 13.4 pg/h.

For `N=C(N)Nc1c(-c2ccccc2)[nH]c2ccccc12`, the Activity [1] was 12.1 pg/h, the Activity [2] was 29.1 pg/h and the Activity [3] was 16.1 pg/h.

In the case of `N=C(N)Nc1c(C2CCCCC2)sc2ncc(Cl)cc12`, the Activity [1] is reported as 10.5 pg/h, the Activity [2] is reported as 14.5 pg/h and the Activity [3] is reported as 12.5 pg/h.

`N=C(N)Nc1c(-c2ccccc2)sc2ncc(Cl)cc12` gave an Activity [1] of 14.9 pg/h, an Activity [2] of 31.6 pg/h and an Activity [3] of 17.8 pg/h.

`N=C(N)Nc1c(-c2ccccc2)[nH]c2ncc(Cl)cc12` showed an Activity [1] of 15.2 pg/h, an Activity [2] of 33.1 pg/h and an Activity [3] of 18.1 pg/h.

With `N=C(N)Nc1c(Cc2ccccc2)[nH]c2ncc(Cl)cc12` the Activity [1] was 10.9 pg/h, the Activity [2] was 15 pg/h and the Activity [3] was 12.9 pg/h.

In the case of `N=C(N)Nc1c(C2CCCCC2)[nH]c2ccc(Cl)cc12`, the Activity [1] is reported as 11.2 pg/h, the Activity [2] is reported as 15.9 pg/h and the Activity [3] is reported as 13.2 pg/h.

With `N=C(N)Nc1c(C2CCCCC2)sc2ncccc12` the Activity [1] was 10.1 pg/h, the Activity [2] was 14.1 pg/h and the Activity [3] was 12.1 pg/h.

For `N=C(N)Nc1c(-c2ccccc2)[nH]c2ncccc12`, the Activity [1] was 11.5 pg/h, the Activity [2] was 28.5 pg/h and the Activity [3] was 15.5 pg/h.

For `Cc1[nH]c2ccccc2c1NC(=N)N`, the Activity [1] was 12.1 pg/h, the Activity [2] was 30.1 pg/h and the Activity [3] was 16.1 pg/h.

Compound `N=C(N)Nc1csc2ncc(Cl)cc12` has an Activity [1] of 10.2 pg/h, an Activity [2] of 14.2 pg/h and an Activity [3] of 12.2 pg/h.

For `CCc1[nH]c2ccc(Cl)cc2c1NC(=N)N`, the Activity [1] was 15.8 pg/h, the Activity [2] was 35.2 pg/h and the Activity [3] was 19.5 pg/h.

Compound `N=C(N)Nc1c[nH]c2ccc(Cl)cc12` has an Activity [1] of 11.1 pg/h, an Activity [2] of 15.5 pg/h and an Activity [3] of 13.2 pg/h.

In the case of `CCCCNC(=O)NS(=O)(=O)c1ccc(C)cc1` [TOLBUTAMIDE], the Activity [1] is reported as 19.9 pg/h and the Activity [3] is reported as 27.1 pg/h.

For `N=C(N)Nc1c(Cc2ccccc2)sc2ncccc12`, the Activity [1] was 10.5 pg/h, the Activity [2] was 14.5 pg/h and the Activity [3] was 12.5 pg/h.

With `CCc1sc2ncccc2c1NC(=N)N` the Activity [1] was 10.6 pg/h, the Activity [2] was 14.6 pg/h and the Activity [3] was 12.6 pg/h.

For `N=C(N)Nc1c(C2CCCCC2)[nH]c2ncc(Cl)cc12`, the Activity [1] was 10.8 pg/h, the Activity [2] was 15.1 pg/h and the Activity [3] was 13.1 pg/h.

`Cc1[nH]c2ncc(Cl)cc2c1NC(=N)N` gave an Activity [1] of 15.5 pg/h, an Activity [2] of 35.1 pg/h and an Activity [3] of 19.1 pg/h.

`N=C(N)Nc1c(-c2ccccc2)sc2ncccc12` showed an Activity [1] of 11.1 pg/h, an Activity [2] of 27.9 pg/h and an Activity [3] of 15.1 pg/h.

`N=C(N)Nc1c[nH]c2ncccc12` showed an Activity [1] of 10.5 pg/h, an Activity [2] of 14.5 pg/h and an Activity [3] of 12.5 pg/h.
